M1 ag – M1 muscarinic receptor agonism | CHO-M1 cells, Fluo-4 calcium fluorescence, agonist mode; hits give high values | 3% of 64,000 active | B-score at 10 µM | AID 626;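 active = fluorescence rise, raw or as B-score row- and column-corrected plate score, outside the 99.7% band of its plate's samples, either direction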
D1 mod – D1 dopamine receptor (human) allosteric modulation. P21728. HEK293 D1, CRE-luciferase, dopamine EC30 potentiation; actives deviate in either direction. B-score at 10 µM. 5.9% of 58,000 active;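 active = luminescence count or its row- and column-corrected plate score outside the 99.7% band of the plate's sample wells, on either side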
Target sequence (P21728 whole entry, looked up): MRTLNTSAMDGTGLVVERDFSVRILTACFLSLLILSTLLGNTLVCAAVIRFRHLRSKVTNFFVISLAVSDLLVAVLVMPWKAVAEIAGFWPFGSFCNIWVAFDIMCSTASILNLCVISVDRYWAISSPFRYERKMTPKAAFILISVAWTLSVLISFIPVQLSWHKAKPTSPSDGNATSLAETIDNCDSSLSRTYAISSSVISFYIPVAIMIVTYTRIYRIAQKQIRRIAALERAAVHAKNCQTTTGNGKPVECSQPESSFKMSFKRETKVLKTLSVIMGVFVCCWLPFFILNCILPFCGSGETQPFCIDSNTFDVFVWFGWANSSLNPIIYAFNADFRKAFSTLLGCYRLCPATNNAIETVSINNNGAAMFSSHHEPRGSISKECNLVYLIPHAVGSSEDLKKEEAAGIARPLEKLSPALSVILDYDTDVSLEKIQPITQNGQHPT
M1 antag – M1 muscarinic receptor (rat) antagonism | P08482 | CHO-M1 cells, Fluo-4 calcium, ACh EC80 antagonist mode; hits give low values | B-score at 10 µM | 3.4% of 64,000 active | AID 628;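 active = calcium fluorescence response, raw or row-and-column corrected B-score, differing from the plate sample mean either way at a set confidence level, mostly lower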
S1P1 ag pot – S1P1 (human) agonism or agonism potentiation; S1P1 CRE-bla cells, forskolin, beta-lactamase FRET, potentiator mode; S1P1 agonist co-added at EC20, 2 nM; 100% = saturating reference agonist, 0% = basal; activation, % at 9.5 µM; 0.57% of 56,000 active; P21453;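 active = activation above a cutoff set at the mean activation of all tested compounds plus 3 SD, cut at about 54% in these data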;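 note: forskolin at 4 µM as EC80 and the EC20 agonist is SEW2871; 100% = SEW2871 at its EC100 plus forskolin at EC80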
S1P3 ag – activates the human S1P3 receptor. S1P3 NFAT-BLA reporter cells, agonism, FRET ratio; relative to 1 µM S1P, basal subtracted. activation, % at 4.5 µM. AID 373. 0.1% of 60,000 active. Q99500;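 active = activation above the screen-wide mean plus 3 SD, cut at about 4.5% in these data, passing the limit was not always enough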
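Benchmarks: high control 1 µM S1P / System: stable CHO line with human S1P3, Gα16, NFAT-BLA reporter / Dosing: single compound concentration, 4.5 µM final / Timing: 4 h compound at 37 °C, 2 h substrate at RT / Measured by: FRET β-lactamase substrate fluorescence, excitation 405 nm, 460/535 nm emission ratio, background-subtracted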
D1 mod confirm – D1 receptor (human) allosteric modulation, confirmed; HEK293 D1 CRE-luciferase, dopamine EC30 potentiation; hits give high values; shares compounds with D1 mod; luminescence at 10 µM; AID 642; 88% of 2,200 active;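 active = luminescence in either of two replicates above the same-plate mean plus 3 SD of the low-dose dopamine control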
D1 ag no DA – D1 (human) signaling in absence of dopamine | 0.8% of 1,900 active | luminescence at 10 µM | AID 646 | HEK293 D1 CRE-luciferase, luminescence, no dopamine; hits give high values | shares compounds with D1 mod; in the data active = luminescence above about 3900
Isoprot counter – isoproterenol response counter-screen activity for D1 modulators; calls only at 10 µM; 63% of 2,200 active; AID 647; shares compounds with D1 mod; HEK293 D1 CRE-luciferase, isoproterenol EC30 counter-screen;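 active = luminescence in either replicate above plate mean of wells with a partly effective reference agonist dose plus 3 SD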;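 note: isoproterenol raises cAMP through native beta-adrenoceptor Gs so signal bypasses D1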
* = called active by the depositor; i = inactive; x = no result given; + = active, no number. A selection: hits, their analogues and other compounds. The true share with any hit is near 11%.

SMILES	M1 ag	D1 mod	M1 antag	S1P1 ag pot	S1P3 ag	D1 mod confirm	D1 ag no DA	Isoprot counter
COc1ccc(Br)cc1CNC(=O)CCN1C(=O)COc2ccccc21	0.5	3.6*	0.064	38	1	6192*	x	i
C=CCSc1nc2c(c(=O)[nH]c(=O)n2C)n1C/C=C(/C)Cl	-0.6	19*	-0.57	-18	-1	20956*	x	+
CC(C)n1c(SCc2ccc(Cl)cc2)nc2c1c(=O)[nH]c(=O)n2C	-0.14	1.9	0.092	-49	-1	x	x	x
S=c1[nH]nc(COc2ccc(Cl)cc2)o1	-0.038	-0.86	0.68	2	-1	x	x	x
CCCCn1c(N(CCOC(C)=O)C(C)=O)nc2ccccc21	-0.2	-1	1	-13	0	x	x	x
Cc1csc(=N)n1CC(=O)N1CCc2ccccc21	-0.15	-0.92	-0.7	-4	0	x	x	x
CC12CC(NC(=O)N1c1cccc(C(=O)N3CCN(c4ccccc4F)CC3)c1)c1ccccc1O2 (stereo not given)	2.5	3.5*	0.35	x	x	4916	1480	i
COc1ccc(NC(C)=O)cc1NC(=O)CSc1nnc(-c2ccc(F)cc2)n1N	0.2	0.71	0.5	-3	-1	x	x	x
CCCc1nc2sc3ccccc3c(=O)c2c(=O)n1Cc1ccco1	-1.5	4.6*	0.85	1	0	9128*	1636	i
COc1ccc(C2=Nn3c(nnc3-c3ccc(OC)cc3)SC2)cc1	0.0099	8.1*	1.2	10	1	16788*	2416	+
CC(=O)N=c1sc2nc3ccccc3nc2n1N(C(C)=O)C(C)=O	-0.055	2.8*	0.42	-13	0	8388*	1468	i
O=C(CCCC1=NS(=O)(=O)c2ccccc2N1)N1CCN(c2ccc(Cl)cc2)CC1	1.6	-0.75	-0.21	18	0	x	x	x
c1ccc2c(c1)oc1c(N3CCOCC3)ncnc12	-1.5	3.6	0.6	19	0	x	x	x
Cc1cc(=O)oc2cc(OC(C)C(=O)Nc3nccs3)ccc12 (stereo not given)	-0.78	4.6*	-0.8	-18	0	12128*	1736	+
CC(=O)C1=C(C)NC(=O)NC1c1ccc(OC2CCCC2)cc1 (stereo not given)	-0.052	0.33	0.31	1	0	x	x	x
CCOC(=O)c1c(NC(=O)OC)sc(C(=O)N(C)C)c1C	-0.088	4.1*	-0.28	x	x	13484*	1692	+
CCOC(=O)c1cnc(-n2nc(C)cc2C)nc1Nc1ccc(N(C)C)cc1	1.4	12*	-1.2	1	-1	12468*	1584	+
COc1ccc(-c2cnn(-c3ccccc3)c2N)cc1OC	0.21	0.035	-0.046	-24	-1	x	x	x
CNc1nn(-c2cccc(Cl)c2)nc1N	1.5	4.2*	0.61	8	-1	8344*	1588	i
N#CC1=C(N)N(c2ccccc2)C(c2ccco2)C1(C#N)C#N (stereo not given)	-0.74	7.7*	0.011	7	-1	5392	1576	i
COCc1cc(C)nc(NC2CCCCC2)c1C#N	2.3	3.5*	-1	x	-1	5216	1592	i
Cc1cc(OCC(=O)Nn2cnnc2)c(C)cc1Br	-0.013	1.2	-0.27	-7	0	x	x	x
CC(=O)C(C)Oc1ccc2c3c(c(=O)oc2c1C)CCCC3 (stereo not given)	-0.77	3.2*	-0.23	2	-1	9268*	1608	+
Cc1ccc(NC(=O)CC2SC3=NCCN3C2=O)cc1 (stereo not given)	0.023	5.5*	-1.4	x	x	6908	x	i
Cc1nc2ccccc2n1CC(O)Cn1c(C(F)(F)F)nc2ccccc21 (stereo not given)	0.42	-0.47	-0.071	-1	-1	x	x	x
SMILES	M1 ag	D1 mod	M1 antag	S1P1 ag pot	S1P3 ag	D1 mod confirm	D1 ag no DA	Isoprot counter
CCOC(=O)N1CCN(C(=O)c2cc(-n3cnnc3)ccc2Cl)CC1	0	-0.14	0.79	4	-1	x	x	x
CC(C)Nc1nc(NC(C)C)nc(Oc2ccc(/C=N/O)cc2)n1	-0.0024	5.3*	-0.39	-40	0	6456*	x	i
Cc1ccc(N2C(=O)[C@@H]3Cc4ccccc4CN3C2=O)cc1	-0.68	0.56	0.031	-1	-1	x	x	x
CC(C)CCSc1nc2c(c(=O)[nH]c(=O)n2C)n1CCc1ccccc1	-0.00027	2.6*	-0.0065	-13	-1	15840*	1540	+
NC1=NC(c2cn(-c3ccccc3)nc2-c2cccs2)n2c(nc3ccccc32)N1 (stereo not given)	-0.36	4.3*	-0.3	3	-1	7380*	1336	i
O=c1n(-c2cccc(Cl)c2)c(=O)n2n1CCC2	-0.39	0.45	0.16	-3	-1	x	x	x
CCOC(=O)c1c(N)n[nH]c1-c1ccc(OC)cc1	-1.3	9*	0.1	0	0	16256*	x	+
CC(=O)c1cccc(NC(=O)N2CCCC2C(=O)Nc2ccccc2C)c1 (stereo not given)	0.029	0.14	1	0	-1	x	x	x
Cc1ccc(S(=O)(=O)NC2=NCN(C3CCCCC3)CN2)cc1	-0.015	0.26	-0.52	-13	0	x	x	x
CCCCOC(=O)c1ccc(NC(=O)C2CCCO2)cc1 (stereo not given)	0.096	0.15	0.033	18	-1	x	x	x
COc1ccc(-c2noc(COc3ccccc3OC)n2)cc1OC	0.12	11*	-0.25	35	-2	17132*	1668	+
CC(C)=CC(=O)Nc1ccc(Br)cc1	-0.1	-1.9	-0.67	25	0	x	x	x
CC(=O)NCCn1c(SCc2cc(=O)n3cc(Cl)ccc3n2)nc2ccccc2c1=O	-1	3.7*	1.6	-28	1	8148*	1496	+
Cn1cnc2c1c(=O)n(Cc1cccc(Br)c1)c(=O)n2C	0.42	11*	0.11	x	0	12308*	1656	+
CCOC(=O)c1cc(C(=O)OCC)cc(-n2c(C)cc(C(=O)CN3CCOCC3)c2C)c1	0.12	4.9*	1	-17	-1	7880*	x	i
Cn1c2c(c3ccccc31)CC/C2=N\O	-0.49	4.7*	-0.52	-2	-1	8132*	1360	i
CC(C)(C)Sc1nc(O)cc(=O)[nH]1	-0.47	2.1*	-0.23	-15	0	5460	1436	i
Cc1ccc(S(=O)(=O)N2CCN(C(=O)CN3CCOCC3)C2)cc1	-0.59	x	-0.19	0	1	x	x	x
COc1ccccc1N1CCN(CC(=O)c2c(C)[nH]c3cc(C)ccc23)CC1	-0.17	-0.66	-0.16	10	-2	x	x	x
CCOC(=O)C(C)Oc1nc(Oc2ccccc2)nc(N(C)C)n1 (stereo not given)	0.016	x	0.039	2	0	x	x	x

Screening results from PubChem BioAssay.
